Here are results for seven compounds from ChEMBL document CHEMBL1649356, “Triterpenoids from Aglaia abbreviata and their cytotoxic activities” (J Nat Prod, 2010).

Each structure is given as a SMILES string.

Holding throughout (type): functional, cell-based
One test relates to KB. The test is described as follows: Cytotoxicity against human KB cells after 48 hrs by MTT assay. The essentials: (§1)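 Cells grown in RPMI-1640 or DMEM with 10% FBS, 5% CO2, 37 °C. Adherent cells seeded and allowed 12 h to attach before compound addition; suspension cells seeded just before addition; initial density 1 × 10^5 cells/mL. Compound at 0.1, 1, 10, 100, 500 µM, triplicate, 48 h; doxorubicin positive control. Viability by MTT; IC50 by Reed and Muench method.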

The next test has as its system MCF7. Briefly: Cytotoxicity against human MCF7 cells after 48 hrs by MTT assay. The note with it: MCF7, 48 h. The essentials: as §1
(Tetrazolium dyes change colour on reduction, which living cells bring about.)

The test system of the next test is SMMC-7721. The test is described as follows: Cytotoxicity against human SMMC7721 cells after 48 hrs by MTT assay. The note with it: SMMC-7721, 48 h. The essentials:
as §1

The subject of the next test is K562. Briefly: Cytotoxicity against human K562 cells after 48 hrs by MTT assay. The following applies: K562, 48 h. The essentials:
as §1

The nature of test [1]: Cytotoxicity against human KB/VCR cells after 48 hrs by MTT assay. The essentials: as §1
Test [2] is described as follows: Cytotoxicity against human MCF7/ADR cells after 48 hrs by MTT assay. The note with it: NCI/ADR-RES. The gist of the method:
as §1

One may read the IC50 as the point on the concentration scale where inhibition reaches its midpoint. Low values mean greater potency, high ones weaker potency. On to `CC1(C)C(=O)CC[C@]2(C)[C@H]3CC[C@@H]4[C@@H]([C@]5(C)C=CC(=O)O5)CC[C@@]4(C)[C@]3(C)CC[C@@H]12` [AGLAIABBREVIATIN A], for which the half-inhibitory concentration (IC50) (in the test with KB; in the test on MCF7; in the test with SMMC-7721; with K562; in test [1]; in test [2]) was over 10000 nM each time.

As for `CC(=O)O[C@@H]1CC[C@]2(C)[C@H]3CC[C@@H]4[C@@H]([C@]5(C)C=CC(=O)O5)CC[C@@]4(C)[C@]3(C)CC[C@H]2C1(C)C` [AGLAIABBREVIATIN B], the IC50 (in the test with KB; with MCF7; in the test on SMMC-7721; with K562; in test [1]; in test [2]) was over 10000 nM throughout.

Take `CC(=O)[C@H]1CC[C@]2(C)[C@@H]1CC[C@@H]1[C@@]3(C)CC[C@@H](O)C(C)(C)[C@@H]3CC[C@]12C` [AGLAIABBREVIATIN C]: the IC50 was over 10000 nM in the test on KB; over 10000 nM in the test on MCF7; over 10000 nM in the test with SMMC-7721; over 10000 nM in the test on K562; 1100 nM in test [1]; over 10000 nM in test [2].

For the compound `CC1(C)C=CC[C@@](C)([C@H]2CC[C@]3(C)[C@@H]2CC[C@@H]2[C@@]4(C)CCC(=O)C(C)(C)[C@@H]4CC[C@]23C)O1` [AGLAIABBREVIATIN D], the 50% inhibitory concentration (IC50) is 1200 nM in the test on KB; over 10000 nM with MCF7; 2100 nM in the test with SMMC-7721; 1200 nM in the test on K562; 960 nM in test [1]; over 10000 nM in test [2].

As for `C=C(C/C=C/C(C)(C)O)[C@H]1CC[C@]2(C)[C@@H]1CC[C@@H]1[C@@]3(C)CCC(=O)C(C)(C)[C@@H]3CC[C@]12C` [AGLAIABBREVIATIN E], the concentration for half-maximal inhibition (IC50) was 2700 nM with KB; over 10000 nM with MCF7; 4200 nM in the test with SMMC-7721; 1800 nM in the test with K562; 830 nM in test [1]; over 10000 nM in test [2].

In the case of `CC(=O)O[C@@H]1CC[C@]2(C)[C@H]3CC[C@@H]4[C@@H]([C@@](C)(O)CCCC(C)(C)OO)CC[C@@]4(C)[C@]3(C)CC[C@H]2C1(C)C` [AGLAIABBREVIATIN F], the IC50 was 600 nM in the test with KB; over 10000 nM with MCF7; 1400 nM with SMMC-7721; 460 nM in the test on K562; 310 nM in test [1]; 5500 nM in test [2].

In the case of `COc1cccc2c1C(=O)c1c(O)c3c(c(O)c1C2=O)C[C@@](O)(C(=O)CO)C[C@@H]3O[C@H]1C[C@H](N)[C@H](O)[C@H](C)O1` [DOXORUBICIN], the IC50 in the test with KB was 12 nM; in the test with MCF7, 540 nM; in the test with SMMC-7721, 370 nM; in the test with K562, 170 nM; in test [1] it was 450 nM; in test [2] it was over 10000 nM.
